VIM-2 inhibitor: VIM-2 metallo-beta-lactamase inhibitors, primary screen, biochemical, epi-absorbance readout, Pseudomonas aeruginosa enzyme; purified VIM-2, nitrocefin hydrolysis, epi-absorbance fluorescence; inhibition, % at 5.6 µM; AID 1527, 2009; actives 0.89% (n = 290,000);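 active = inhibition above the mean of all tested compounds plus 3 SD, cutoff set per screening run, cut at about 7.5% in these data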;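 note: red hydrolysis product quenches plate fluorescence so inhibitors raise well fluorescence; 0% = enzyme with DMSO and 100% = DMSO without enzyme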
MsrA inhibitor: bovine MsrA enzyme inhibitors, primary screen, biochemical, absorbance, HTS. Methionine sulfoxide reductase A (Bos taurus). purified bovine MsrA, absorbance read-out. inhibition, % at 15.5 µM. actives 0.75% (n = 360,000). AID 651718, 2012; in the data active = inhibition above about 4.5%;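 note: 0% = vehicle wells with enzyme and 100% = reference inhibitor wells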
PKA-R1A act: activators of PKA-R1A holoenzyme, primary screen, biochemical, fluorescence polarization, Cy5-IP20, bovine R1A, mouse PKAc; cAMP-dependent protein kinase type I-alpha regulatory subunit (Bos taurus) + …; actives 0.083% (n = 340,000); AID 504707, 2011; PKA-R1A dissociation; scaled: DMSO 0%, 113 µM cGMP 100%; activation, % at 11.4 µM;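 active = percent activation above the mean of all tested compounds plus 3 SD, cut at about 19% in these data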;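 note: higher means more PKAc released from R1A so a rise in polarization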
IMP-1 inh: IMP-1 metallo-beta-lactamase inhibitors, primary screen, biochemical, epi-absorbance readout, Pseudomonas aeruginosa enzyme | metallo-beta-lactamase IMP-1 (Pseudomonas aeruginosa) | inhibition, % at 5.6 µM | actives 0.45% (n = 290,000) | AID 1556, 2009 | purified IMP-1, nitrocefin hydrolysis, epi-absorbance fluorescence;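 active = inhibition above the mean plus 3 SD of all compounds in the same screening run, cut at about 4.5% in these data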;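 note: 0% = IMP-1 with DMSO and 100% = DMSO wells lacking enzyme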
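System: purified IMP-1; amount: IMP-1 0.2 nM before substrate addition; compound: single dose, 5.6 µM; times: 25 °C, 15 min preincubation, 25 min reaction; signal: Epi-absorbance via hydrolysed-nitrocefin quenching of white-plate fluorescence, 480/530 nm, EDTA stop; benchmarks: DMSO with and without IMP-1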
PKA-R2B act: activators of PKA-R2B holoenzyme, primary screen, biochemical, fluorescence polarization, Cy5-IP20, human | cAMP-dependent protein kinase catalytic subunit beta (Homo sapiens) + cAMP-dependent … | PKA-R2B holoenzyme dissociation; R2B truncated from residue 108, S112A mutant; 0% DMSO only, 100% 113 µM cGMP | activation, % at 11.4 µM | actives 0.079% (n = 340,000) | AID 504700, 2011;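 active = activation above a cutoff set at the mean over all compounds plus 3 SD, cut at about 18% in these data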;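 note: higher means more holoenzyme dissociation and a rise in polarization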
Target sequence (P31323 whole entry, looked up, other chains not shown, the tested form may be a part): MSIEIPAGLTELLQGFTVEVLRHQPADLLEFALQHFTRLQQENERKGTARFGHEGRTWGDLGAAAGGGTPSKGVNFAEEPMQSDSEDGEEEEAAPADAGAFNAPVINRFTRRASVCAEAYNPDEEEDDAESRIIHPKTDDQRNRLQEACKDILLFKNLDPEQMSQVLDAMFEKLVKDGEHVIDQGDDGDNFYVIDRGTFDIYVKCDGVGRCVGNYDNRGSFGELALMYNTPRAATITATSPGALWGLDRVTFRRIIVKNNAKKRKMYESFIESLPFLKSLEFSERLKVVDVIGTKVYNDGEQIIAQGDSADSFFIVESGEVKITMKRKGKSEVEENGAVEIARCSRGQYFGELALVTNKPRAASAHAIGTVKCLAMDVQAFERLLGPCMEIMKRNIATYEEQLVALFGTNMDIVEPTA
bovine MsrA act: bovine MsrA enzyme activators, primary screen, biochemical, absorbance, HTS. Methionine sulfoxide reductase A (Bos taurus). purified bovine MsrA, absorbance read-out. activation, % at 10.6 µM. actives 0.3% (n = 360,000); in the data active = activation above about 7.5%;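 note: 0% = vehicle and 100% = reference activator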
VIM-2 inh confirm: P. aeruginosa VIM-2 enzyme inhibition – biochemical, epi-absorbance, HTS, confirmation; AID 1860, 2009; actives 73% (n = 200); purified VIM-2 enzyme, nitrocefin absorbance; inhibition, % at 5.6 µM; shares compounds with IMP-1 inh; in the data active = inhibition above about 8%;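 note: 0% = enzyme with vehicle and 100% = no enzyme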
TEM-1 counter: Serine beta-lactamase TEM-1 inhibition, biochemical epi-absorbance counter-screen for IMP-1/VIM-2 inhibitor program | shares compounds with IMP-1 inh | TEM-1 beta-lactamase, nitrocefin absorbance inhibition | inhibition, % at 5.6 µM | actives 50% (n = 200) | AID 2184, 2009; in the data active = inhibition above about 0.66%
Target sequence (P62593 whole entry, looked up): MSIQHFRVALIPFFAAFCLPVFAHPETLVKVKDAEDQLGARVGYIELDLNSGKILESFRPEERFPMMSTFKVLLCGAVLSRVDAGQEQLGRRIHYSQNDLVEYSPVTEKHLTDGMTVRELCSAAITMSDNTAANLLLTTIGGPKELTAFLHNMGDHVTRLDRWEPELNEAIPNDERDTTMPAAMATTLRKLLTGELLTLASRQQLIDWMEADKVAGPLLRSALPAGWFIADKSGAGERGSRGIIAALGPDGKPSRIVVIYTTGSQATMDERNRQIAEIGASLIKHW
IMP-1 confirm: IMP-1 metallo-beta-lactamase inhibitors, confirmation, biochemical, epi-absorbance, hits shared with VIM-2 screen; shares compounds with IMP-1 inh; purified IMP-1 enzyme, absorbance substrate hydrolysis; actives 60% (n = 200); inhibition, % at 5.6 µM; in the data active = inhibition above about 4.9%;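 note: 0% = enzyme with vehicle and 100% = vehicle without enzyme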
* marks the source's active call; other numbers are inactive results; nt = no result given. Sampled rows, rich in hits. Any-hit rate of the full collection: about 2.1%.

SMILES	VIM-2 inhibitor	MsrA inhibitor	PKA-R1A act	IMP-1 inh	PKA-R2B act	bovine MsrA act	VIM-2 inh confirm	TEM-1 counter	IMP-1 confirm
C[C@@H]1COC(=O)[C@@H](CC(=O)OC(C)(C)C)C/C=C\C[C@@H](CC(=O)N[C@H](CO)Cc2ccccc2)C(=O)N1	nt	0.3	-9.8	nt	-0.8	-2.3	nt	nt	nt
Cc1cc(/C=N/NC(N)=S)c(O)c(/C=N/NC(N)=S)c1	26.0*	1.6	12.7	27.1*	10.2	0.7	26.4*	-1.7	25.1*
CC(=O)c1ccc(N2CCN(C(=O)c3cc4c(C)nc5ccccc5c4o3)CC2)cc1	0.1	-0.8	2.2	-1.3	2.9	0.7	nt	nt	nt
N=C1/C(=C\c2coc3ccccc3c2=O)C(=O)N=C2SC=CN12	9.3*	1.2	-4.5	8.6*	-1.8	2.0	16.0*	3.6*	11.6*
Cn1cc(/C=C(\C(=O)O)C(C(=O)O)=C2CCCCC2)c2ccccc21	9.5*	-0.6	-8.8	11.3*	-13.8	-11.2	13.1*	-0.5	10.2*
O=C1CSC(=S)N1/N=C/c1cc(Br)c(O)c(Br)c1	13.3*	nt	-5.7	22.6*	-11.8	-2.4	26.1*	3.6*	37.3*
Nc1c(C(=O)O)sc2nc3c(cc12)CCCC3	-2.1	1.0	nt	-2.6	nt	3.3	nt	nt	nt
CCCCn1c(=O)[nH]c2nc3cc(N)ccc3nc2c1=O	18.7*	1.2	0.8	17.2*	4.1	-4.1	21.8*	30.8*	17.7*
CCNc1ccc(Br)cc(C(=O)/C=C/c2c(Cl)cccc2Cl)c1=O	8.3*	nt	-2.3	6.0*	1.8	5.0	3.9	-0.8	-0.9
O=[n+]1c2c(n([O-])c3ccccc31)CCCC2	13.5*	-0.7	-10.9	34.9*	-5.6	-14.0	-0.1	-1.2	-2.7
CCCS(=O)(=O)N1CCCC(C(=O)NCCCOC(C)C)C1 (stereo unspecified)	-2.1	-0.6	-3.0	-2.3	2.7	-0.1	nt	nt	nt
CCCCc1cc(=O)oc2cc(C)c(CN3CCCC3)c(O)c12	8.3*	2.1	-0.2	14.3*	-2.3	-12.9	2.4	-3.3	5.6*
O=C(COC(=O)c1ccc(F)cc1F)NCCNC(=O)COC(=O)c1ccc(F)cc1F	-2.0	0.6	-15.1	-1.0	-9.8	-0.4	nt	nt	nt
CCN(CC)c1ccc2c(-c3ccc(S(=O)(=O)O)cc3S(=O)(=O)[O-])c3ccc(=[N+](CC)CC)cc-3oc2c1	104.5*	nt	-59.5	104.5*	-45.1	-2.4	85.5*	150.2*	80.5*
Cc1ccc([C@H]2C[C@H](n3cc(COC(=O)c4ccccc4)nn3)[C@@H](O)CN2C(=O)C2CCCCC2)cc1	nt	1.9	-8.2	nt	-5.0	-1.6	nt	nt	nt
C/C(=N\O)c1ccc2c3c([nH]c2c1)CCCC3	22.7*	1.1	-5.2	8.6*	-9.3	1.1	37.2*	-3.5	4.8*
CCN1/C(=C/C=C/c2oc3ccc4ccccc4c3[n+]2CC)Oc2ccc3ccccc3c21	13.4*	nt	nt	33.0*	nt	nt	9.9*	18.3*	13.7*
CCOC(=O)N1CCN(C(C(=O)NC2CCCC2)c2ccco2)CC1 (stereo unspecified)	nt	-1.3	nt	nt	nt	nt	nt	nt	nt
Fc1ccc2nc(-c3ccc(CN4CCC5(CC4)CNc4ccccc45)cc3)c(-c3ccccc3)nc2c1	nt	2.9	nt	nt	nt	nt	nt	nt	nt
CC(C)(C)C1C=C(Sc2ccccc2)C(=O)O1 (stereo unspecified)	8.8*	-1.4	-11.2	51.0*	-14.7	-6.9	-0.6	-3.1	15.4*
COc1cccc(CN(C)C(=O)/C=C/c2ccc(S(=O)(=O)N3CCCCCC3)cc2)c1	-2.2	2.5	-3.3	-3.4	-0.9	-4.0	nt	nt	nt
Cc1ccc(S(=O)(=O)N(CC(=O)NC2CC3CCC2C3)c2ccccc2)cc1 (stereo unspecified)	nt	0.2	-2.3	nt	-4.3	-1.6	nt	nt	nt
COc1ccc2c3c(cccc13)C(=O)CC2	17.2*	2.9	-2.5	15.5*	-6.7	-4.2	0.7	1.7*	-2.4
CCOc1ccc(C(C)=O)cc1COC(=O)c1ccccc1C(=O)N(C)Cc1ccccc1	nt	-1.3	-6.7	nt	1.0	-5.9	nt	nt	nt
O=C(C1CCN(S(=O)(=O)c2ccccc2F)CC1)N1CCCC1	nt	0.1	-1.4	nt	-15.2	-9.1	nt	nt	nt
SMILES	VIM-2 inhibitor	MsrA inhibitor	PKA-R1A act	IMP-1 inh	PKA-R2B act	bovine MsrA act	VIM-2 inh confirm	TEM-1 counter	IMP-1 confirm
Nc1ccc2nc3c(=O)n(C4CCCCC4)c(=O)[nH]c3nc2c1	20.6*	0.2	-1.9	23.6*	4.2	-3.3	23.3*	29.6*	16.1*
CN1CCS/C1=C/C=C1\SC(=S)N(CC(=O)O)C1=O	9.6*	-0.2	-4.5	6.8*	10.6	-5.1	7.5	-7.0	1.5
Cc1cc(-c2n[nH]c(=S)n2/N=C/C=C/c2ccco2)n[nH]1	-3.8	0.7	-3.1	-3.0	2.8	2.1	nt	nt	nt
C1=CC2(C=C1)OC21CCC2(C=CC3(C2)OC3C2CCCCC2)CC1 (stereo unspecified)	nt	-1.1	0.5	nt	-10.9	0.7	nt	nt	nt
CCN(C(=O)c1cccc(S(=O)(=O)N2CCc3ccccc32)c1)C1CCS(=O)(=O)C1 (stereo unspecified)	nt	-0.2	-9.6	nt	1.4	-11.9	nt	nt	nt
Cc1c(C=O)c2ccccn2c1C(=O)c1ccccc1Cl	2.0	0.8	6.1	-1.0	-1.9	-9.9	nt	nt	nt
COC(=O)C[C@H]1C=C[C@H](NC(=O)Nc2ccccc2)[C@@H](CO)O1	nt	0.1	nt	nt	nt	nt	nt	nt	nt
Nc1cccc(N2C(=O)c3cccc4c(N)ccc(c34)C2=O)c1	21.6*	0.4	-9.8	18.0*	5.4	-0.5	18.1*	21.0*	14.0*
Cc1ccc(Cn2c(C(C)Nc3nc(-c4ccc(C)cc4)cs3)nc3cc(Cl)c(Cl)cc32)cc1 (stereo unspecified)	11.8*	-0.7	0.5	29.2*	-2.6	-2.8	11.2*	-5.7	24.8*
CCOc1ccc(C(=O)c2ccccc2C(=O)O)cc1OCC	0.4	0.7	-12.8	-0.9	-2.5	-4.9	nt	nt	nt
O=C(NCC1CCCCC1)c1[nH]c(C(F)(F)F)nc1-c1ccccc1	nt	0.5	nt	nt	nt	-4.7	nt	nt	nt
